# High-throughput results as filed in PubChem BioAssay.
# Hits are enriched below; roughly 0.72% of the tested compounds scored in any of these assays.
# hIAP inh: blocks human intestinal alkaline phosphatase. purified IAP, CDP-Star luminescence, 30 min. 330,000 tested, 0.12% active. AID 2544. P09923. inhibition, % at 10 µM;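 active = inhibition reaching a set limit with compound at 10 µM in the primary screen, cut at about 35% in these data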;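 note: plate controls were DMSO wells with enzyme for no effect and no-enzyme buffer wells for full effect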
# Target sequence (P09923 whole entry, looked up): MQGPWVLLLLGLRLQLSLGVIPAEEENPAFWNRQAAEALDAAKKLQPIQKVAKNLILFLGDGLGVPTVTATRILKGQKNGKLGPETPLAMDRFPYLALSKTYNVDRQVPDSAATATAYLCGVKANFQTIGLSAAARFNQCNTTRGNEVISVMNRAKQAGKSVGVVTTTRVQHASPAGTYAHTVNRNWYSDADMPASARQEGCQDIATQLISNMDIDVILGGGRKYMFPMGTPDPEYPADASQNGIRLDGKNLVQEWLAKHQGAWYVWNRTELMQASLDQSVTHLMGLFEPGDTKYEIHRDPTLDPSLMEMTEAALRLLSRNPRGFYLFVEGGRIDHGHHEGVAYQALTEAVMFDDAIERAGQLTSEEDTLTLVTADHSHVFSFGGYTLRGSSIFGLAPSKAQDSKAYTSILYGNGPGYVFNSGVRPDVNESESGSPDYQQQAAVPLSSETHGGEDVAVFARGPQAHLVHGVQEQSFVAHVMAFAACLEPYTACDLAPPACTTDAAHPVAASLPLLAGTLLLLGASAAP
# bIAP inhibitor: intestinal alkaline phosphatase (bovine) inhibition; purified bovine IAP, CDP-star luminescence, 30 min; inhibition, % at 20 µM; 190,000 tested, under 10 active;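 active = over 50% inhibition of intestinal alkaline phosphatase at 20 µM in the single-dose screen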
#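 test system = bovine IAP enzyme | medium = DEA buffer 100 mM, pH 9.8, with MgCl2 1.0 mM, ZnCl2 0.02 mM | detection = luminescence | dosing = single compound dose of 20 µM, 2% DMSO final | incubation = 30 min reaction at room temperature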
# mIAP activ: increases mouse intestinal alkaline phosphatase activity; muIAP, CDP-Star luminescence, 30 min; active compounds read high; 1 = vehicle-only enzyme signal, 0 = enzyme-free wells; activation factor at 10 µM; 330,000 tested, 0.24% active; AID 2805;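 active = activation factor of at least 2 at 20 µM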
#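 System: Mouse IAP enzyme | Also added: CDP-Star substrate | Dosing: Compounds dispensed in DMSO | Schedule: 30 min enzyme-substrate-compound incubation at room temperature | Technique: Chemiluminescence readout | Control set: DMSO-only wells and no-enzyme negative control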
# mIAP block: blocks mouse intestinal alkaline phosphatase; purified mouse IAP, CDP-Star luminescence, 30 min; inhibition, % at 10 µM; 330,000 tested, 0.2% active; AID 2806;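 active = inhibition of at least 40% at 10 µM in the primary screen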;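 note: plate controls were DMSO with enzyme for no effect and no enzyme wells for full effect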
# bIAP act: increases bovine intestinal alkaline phosphatase activity; purified bovine IAP, CDP-star luminescence, 30 min; active compounds read high; fold of DMSO-control signal, blank-subtracted; activation factor at 20 µM; 200,000 tested, 0.17% active;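 active = activation factor of 2 or more at 20 µM, a signal rise over negative controls twice the positive control's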
# hIAP act: human IAP activation; purified human IAP, CDP-Star luminescence, 30 min; active compounds read high; 1 = vehicle-only enzyme, 0 = enzyme-free background; P09923; 330,000 tested, 0.16% active; AID 2524; activation factor at 10 µM;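 active = activation factor of the enzyme at least 2-fold when tested at 20 µM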
# The depositor's hits bear a star; i = inactive; . = no result given.
SMILES,hIAP inh,bIAP inhibitor,mIAP activ,mIAP block,bIAP act,hIAP act
CCOC(=O)N1CCN(C(=O)/C(=C/c2ccc(Br)cc2)NC(=O)c2ccc(OC)cc2)CC1,2,5,1,-3,1,0.98
COc1cc(C(=O)NNC(=O)CN2C(=O)NC(C)(c3ccc(C)cc3)C2=O)cc(OC)c1OC (stereo unspecified),-21,.,1,-1,.,1.2
C[C@@H]1CN([C@@H](C)CO)C(=O)Cc2cc(NS(=O)(=O)c3ccccc3)ccc2O[C@H]1CN(C)S(C)(=O)=O,-10,.,1,-2,.,1.1
Cc1noc(C)c1COC(=O)c1ccc(-c2nc3ccccc3s2)s1,-2,2,0.58,42*,1,1
O=C(NCc1ccco1)/C(=C/c1ccccc1F)NC(=O)c1ccccc1,-16,.,1,-4,.,1.2
CN(C)c1ccc(N=Nc2nc3ccccc3n2C)cc1,17,.,0.58,42*,.,0.83
COc1ccc(C(=O)NCc2nnc(SCC(=O)NCCc3ccccc3)o2)cc1,-4,.,1,-1,.,1
CCOC(=O)CNC(=O)c1ccc(Br)s1,7,.,1.1,-5,.,0.93
CCc1ccccc1NC(=O)CN1CCN(CC(=O)NCc2ccc(Cl)cc2)CC1,4,.,1.1,-7,.,0.96
COc1ccc(Cn2c(C)c(C)c(C#N)c2NC(=O)Nc2cccc(C)c2)cc1,-4,-9,2.2*,-118,1.1,1
Cc1ccc(S(=O)(=O)N2[C@@H](c3cccc(Cl)c3)C(C(=O)O)=CC[C@H]2c2cccc(Cl)c2)cc1,9,.,0.58,42*,.,0.91
OC[C@@H]1[C@@H](c2ccc(Cl)cc2)C(c2ccc(F)cc2)=NN1c1ccccc1,.,.,2*,-102,.,.
Cc1ccc(C(=O)Nc2ccncc2)cc1[N+](=O)[O-],-21,.,0.97,3,.,1.2
CN(C)c1ccc(N=Nc2ccccc2C(=O)OCC(=O)NCC2CCCCC2)cc1,-4,-5,0.71,29,1.1,1
CN(Cc1ncc[nH]1)Cc1cn(-c2ccccc2)nc1-c1ccc2c(c1)OCO2,-14,.,1.1,-13,.,1.1
CNCCCCOc1ccc(C(C)(C)C)cc1Cl,-12,-2,1,-5,1,1.1
COc1ccc(N2CCN(S(=O)(=O)CCNC(=O)C3CC(=O)N(c4ccccc4)C3)CC2)cc1 (stereo unspecified),-7,.,0.99,1,.,1.1
CSc1ccccc1NC(=O)Nc1ccc(F)c(Cl)c1,20,1,2.3*,-128,1,0.81
O=C(COC(=O)c1cc(S(=O)(=O)N2CCOCC2)ccc1Cl)NCc1ccccc1,4,.,0.99,1,.,0.96
CC(=O)OCC(=O)[C@@]1(O)CC[C@H]2[C@@H]3CCC4=CC(=O)C=C[C@]4(C)[C@H]3[C@@H](O)C[C@@]21C,-5,.,1.2,-17,380*,1.1
CC(=O)c1cccc(NC(=O)NC2CCCc3ccccc32)c1 (stereo unspecified),4,0,1.4,-38,1,0.96
CC(=O)NNC(=S)NC(=O)C(c1ccccc1)c1ccccc1,1,-172,0.97,3,2.7*,0.99
O=C(Nc1ccc(Cl)cc1F)C1CCN(S(=O)(=O)c2cccc3nonc23)CC1,4,.,0.96,4,.,0.96
C#CCOCCOCCOCCNc1nc(N2CCN(C(=O)Cn3cc(CCCN=C(N)N)nn3)CC2)nc(N2CCN(C(=O)[C@H]([C@@H](C)CC)n3cc(CCCCN)nn3)CC2)n1,8,.,1.1,-6,.,0.92
CCCN(C(=O)CCOc1ccc(C(C)(C)C)cc1)c1c(N)n(Cc2ccccc2)c(=O)[nH]c1=O,-13,.,1.1,-9,.,1.1
SMILES,hIAP inh,bIAP inhibitor,mIAP activ,mIAP block,bIAP act,hIAP act
CC(=O)NC(=S)NNC(=O)CCc1ccccc1,-67,-118,0.96,4,2.2*,1.7
COc1ccc(C(CC(=O)Nc2ccccc2OC)n2cccc2)cc1 (stereo unspecified),-5,11,1,0,0.9,1
O=C(O)c1ccccc1C(=O)NNc1cccc(Cl)n1,2,-5,1,-1,1.1,0.98
Cc1ccc2nc(C)cc(C(=O)OCC(=O)Nc3cccnc3Cl)c2c1,-14,-1,0.99,0,1,1.1
O=C(O)c1ccc(NS(=O)(=O)c2cccc(C(=O)Nc3cccc(C(=O)O)c3)c2)cc1,-1,.,1,0,.,1
CN(C)CCCNS(=O)(=O)c1ccc(N2CCC(c3ccc(Cl)cc3)=N2)cc1,-18,-125,1.9,-89,2.2*,1.2
O=C(Cn1c(CO)nc2ccccc21)Nc1ccccc1Cl,2,5,1,-1,0.9,0.98
Cc1ccc(S(=O)(=O)N(C)C)cc1NC(=S)NC(C)CCCC(C)C (stereo unspecified),-35,-44,3.9*,-290,1.4,1.4
CCOc1ccc2nc(NC(=O)CN3CCC(n4nnc5cc(F)ccc54)CC3)sc2c1,-7,-2,1,-2,1,1.1
COc1ccc(OC)c(NC(=S)NCc2ccccc2OC)c1,2,16,0.97,3,0.8,0.98
C/C=C\C(=O)Nc1cccc(C2=NOC3(C2)C[C@@H](C(N)=O)N(C(=O)c2ccccc2)C3)c1 (stereo partly specified),8,.,0.56,44*,.,0.92
CCCCOc1ccc(CSCCNC(=S)Nc2ccccc2)cc1,-11,2,1.8,-84,1,1.1
COc1ccc(-c2cn(CCO)c(-c3ccncc3)n2)cc1,0,.,0.97,3,.,1
Cn1c(=O)c2c(nc(N/N=C/c3ccco3)n2C)n(C)c1=O,-35,-108,0.94,6,2.1*,1.4
S=C(Nc1ccc(Oc2ccccc2)cc1)NC1CCCC1,2,1,2.7*,-172,1,0.98
COc1ccc(-c2nnn(CC(=O)N(Cc3cccs3)C(C)C(=O)NC3CCCC3)n2)cc1OC (stereo unspecified),6,-25,1.1,-7,1.3,0.94
COc1ccc(NC(=O)c2csc(Cc3ccccc3)n2)cc1,13,.,0.93,7,0.4,0.87
O=C(Oc1cc(=O)oc2ccccc12)c1cccnc1Cl,15,-143,0.89,11,2.4*,0.85
COc1ccc(NC(=O)C2CCN(S(=O)(=O)c3ccc(C)cc3)CC2)cc1OC,-12,8,1.2,-23,0.9,1.1
Cc1csc(NC(=O)C(Cc2ccccc2)n2cccc2)n1 (stereo unspecified),8,12,0.57,43*,0.9,0.92
Cc1cc(C)nc(/N=C(\N)Nc2ccc(OCc3ccccc3)cc2)n1,-108,i,1.7,-70,6.2*,2.1*
Cc1ccnc(Nc2nc(-c3ccc(O)c(O)c3)cs2)c1,-4,.,0.66,34,.,1
C[C@@H]1CN([C@@H](C)CO)C(=O)c2cc(NC(=O)Nc3ccccc3)ccc2O[C@H]1CN(C)C(=O)Nc1cccc2ccccc12,-12,.,2.7*,-167,.,1.1
O=C(Nc1cccc(C(=O)Nc2cccc(Br)c2)c1)c1ccccc1,-4,.,1,-3,.,1
COc1cc(C2CC(c3cccnc3)=NN2c2ccc(F)cc2)cc(OC)c1OC (stereo unspecified),-18,-39,2.2*,-123,1.4,1.2
CC(C)NC(=O)Nc1ccc2c(c1)C(=O)N([C@H](C)CO)C[C@H](C)[C@@H](CN(C)S(=O)(=O)c1cccs1)O2,2,.,1.4,-42,.,0.98
